pIC50: −log10 of the molar value. In brackets after ≈: the same amount, converted by molar mass.
Legend:
[1] = system: KB; assay: In vitro growth inhibition of KB, epidermoid carcinoma of the nasopharynx.; assay type: functional, cell-based; details: Homo sapiens
Outline: (§1)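 Human tumor lines screened in-house: KB, A549, MCF-7, CAKI-1 and SK-MEL-2. Read-out was SRB staining with absorbance at 562 nm.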

[2] = biological target: T1, DNA topoisomerase 1 (Homo sapiens) (UniProt P11387); assay: In vitro inhibition against topoisomerase I activity Measured as ATP independent relaxation of supercoiled plasmid DNA compared to enzyme and DNA control reaction relative to Camptothecin (100 uM)
T1 sequence (whole entry): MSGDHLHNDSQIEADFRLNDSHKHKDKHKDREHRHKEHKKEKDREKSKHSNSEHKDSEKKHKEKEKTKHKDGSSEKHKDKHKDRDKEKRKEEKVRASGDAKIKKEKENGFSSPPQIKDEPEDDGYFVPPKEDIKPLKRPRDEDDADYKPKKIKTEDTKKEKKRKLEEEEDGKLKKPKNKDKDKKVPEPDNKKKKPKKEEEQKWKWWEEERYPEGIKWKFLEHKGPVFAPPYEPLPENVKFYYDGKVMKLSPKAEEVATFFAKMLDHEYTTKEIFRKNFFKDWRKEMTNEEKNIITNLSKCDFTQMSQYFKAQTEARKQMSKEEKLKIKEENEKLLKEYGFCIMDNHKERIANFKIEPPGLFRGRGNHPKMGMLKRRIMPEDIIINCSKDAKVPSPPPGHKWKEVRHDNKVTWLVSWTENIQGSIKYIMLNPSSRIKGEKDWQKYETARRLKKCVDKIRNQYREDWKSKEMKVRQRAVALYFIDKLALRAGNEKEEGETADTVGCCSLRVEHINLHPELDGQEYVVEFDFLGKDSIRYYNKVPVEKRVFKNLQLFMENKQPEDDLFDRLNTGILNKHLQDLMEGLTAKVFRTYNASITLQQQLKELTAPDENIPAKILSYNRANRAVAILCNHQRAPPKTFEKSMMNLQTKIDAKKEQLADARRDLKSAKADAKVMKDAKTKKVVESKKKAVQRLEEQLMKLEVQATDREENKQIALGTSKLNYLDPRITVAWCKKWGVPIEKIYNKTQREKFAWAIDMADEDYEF
Outline: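 Topo I inhibition read as ATP-independent relaxation of supercoiled plasmid DNA, compared with enzyme and DNA control reactions. Camptothecin at 100 μM was the positive control.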

[3] = system: SK-MEL-2; assay: In vitro percent inhibition of growth of SK-MEL-2, malignant melanoma; assay type: functional, Homo sapiens
[4] = system: CAKI-1; assay: In vitro growth inhibition of CAKI-1, Kidney carcinoma; assay type: functional, cell-based; details: Homo sapiens; outline: as §1
[5] = system: CAKI-1; assay: In vitro percent inhibition of growth of CAKI-1, Kidney carcinoma; assay type: functional, Homo sapiens
[6] = system: A549; assay: In vitro growth inhibition of A549, lung carcinoma.; assay type: functional, cell-based; details: Homo sapiens; outline: as §1
[7] = biological target: Tubulin; assay type: protein-complex assay
[8] = system: SK-MEL-2; assay: In vitro growth inhibition of SK-MEL-2, malignant melanoma; assay type: functional, cell-based; details: Homo sapiens; outline: as §1
[9] = system: MCF7; assay: (§2) In vitro growth inhibition of MCF-7, breast adenocarcinoma.; assay type: functional, cell-based; details: Homo sapiens; outline: as §1
[10] = biological target: T2, DNA topoisomerase II (Homo sapiens, UniProt P11388+Q02880); assay: (§3) In vitro activity against mammalian topoisomerase II measured as ATP-dependent unknotting of P4 DNA compared to enzyme and DNA control; assay type: protein assay; details: concentration not given here
Outline: (§4)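 Topo II inhibition read as ATP-dependent unknotting of P4 DNA, compared with enzyme-only and DNA-only control reactions.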

[11] = biological target: T2, DNA topoisomerase II; assay: In vitro inhibitory activity at 100 uM against topoisomerase II measured as ATP-dependent unknotting of P4 DNA compared to enzyme and DNA control.; assay type: protein assay
[12] = biological target: T1, DNA topoisomerase 1 (Homo sapiens); assay: In vitro inhibitory activity at 100 uM against topoisomerase I measured as ATP-independent relaxation of supercoiled plasmid DNA compared to enzyme and DNA control.
[13] = system: SK-MEL-2; assay: In vitro growth inhibition of SK-MEL-2, malignant melanoma.; assay type: functional, cell-based; details: Homo sapiens; outline: as §1
[14] = system: SK-MEL-2; assay: In vitro percent inhibition of SK-MEL-2 cells, malignant melanoma.; assay type: functional, Homo sapiens; set-up: concentration or dose not given beside the values
[15] = system: CAKI-1; assay: (§5) In vitro percent inhibition of CAKI-1, Kidney carcinoma; assay type: functional, Homo sapiens; set-up: concentration or dose not given beside the values
[16] = biological target: T2, DNA topoisomerase II; assay: as §3; assay type: protein assay; outline: as §4
[17] = system: MCF7; assay: In vitro percent inhibition of MCF-7, breast adenocarcinoma.; assay type: functional, Homo sapiens
[18] = system: A549; assay: In vitro percent inhibition of A549, lung carcinoma.; assay type: functional, Homo sapiens
[19] = biological target: Tubulin alpha chain (Sus scrofa, UniProt P02550); assay: In vitro inhibition of mammalian tubulin polymerization by 50%; Inactive
Tubulin alpha chain, sequence (P02550 whole entry, looked up): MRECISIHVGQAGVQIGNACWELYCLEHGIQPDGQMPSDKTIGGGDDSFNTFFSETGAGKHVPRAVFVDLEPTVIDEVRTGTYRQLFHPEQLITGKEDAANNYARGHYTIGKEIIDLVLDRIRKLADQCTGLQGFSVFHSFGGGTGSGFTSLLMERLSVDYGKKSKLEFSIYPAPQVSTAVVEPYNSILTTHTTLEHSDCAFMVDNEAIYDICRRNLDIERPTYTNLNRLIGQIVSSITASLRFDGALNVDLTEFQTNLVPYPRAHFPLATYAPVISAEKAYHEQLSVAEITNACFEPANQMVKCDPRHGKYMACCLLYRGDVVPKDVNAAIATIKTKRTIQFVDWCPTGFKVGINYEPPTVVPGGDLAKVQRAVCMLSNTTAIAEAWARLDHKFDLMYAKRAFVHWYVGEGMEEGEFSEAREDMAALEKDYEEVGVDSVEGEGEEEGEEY

[20] = system: A549; assay: In vitro growth inhibition of A549, lung carcinoma; assay type: functional, cell-based; details: Homo sapiens; outline: as §1
[21] = system: A549; assay: In vitro percent inhibition of A549, lung carcinoma; assay type: functional, Homo sapiens
[22] = system: KB; assay: In vitro growth inhibition of KB, epidermoid carcinoma of the nasopharynx; assay type: functional, cell-based; details: Homo sapiens; outline: as §1
[23] = system: KB; assay: In vitro epidermoid carcinoma of the nasopharynx; assay type: functional, Homo sapiens; outline: as §1
[24] = system: A549 (Homo sapiens); assay: In vitro percent inhibition of A549, lung carcinoma
[25] = system: KB; assay: In vitro percent inhibition of KB, epidermoid carcinoma of the nasopharynx.; assay type: functional, Homo sapiens
[26] = system: CAKI-1; assay: as §5; assay type: functional, Homo sapiens
[27] = system: SK-MEL-2; assay: In vitro percent inhibition of SK-MEL-2, malignant melanoma.; assay type: functional, Homo sapiens
[28] = system: CAKI-1; assay: In vitro percent inhibition of CAKI-1, Kidney carcinoma; Range 12-38; assay type: functional, Homo sapiens
[29] = system: SK-MEL-2; assay: In vitro percent inhibition of SK-MEL-2 cells, malignant melanoma.; Range 26-41; assay type: functional, Homo sapiens
[30] = system: MCF7; assay: In vitro percent inhibition of MCF-7, breast adenocarcinoma.; Range 23-48; assay type: functional, Homo sapiens
[31] = system: A549; assay: In vitro percent inhibition of A549, lung carcinoma.; Range 18-43
[32] = system: MCF7; assay: as §2; assay type: functional, Homo sapiens; outline: as §1

SMILES	EC50 [1] [µg/mL]	EC50 [6] [µg/mL]	pIC50 [7]	EC50 [9] [µg/mL]	inhibition [11] [%]	inhibition [12] [%]	EC50 [13] [µg/mL]	EC50 [4] [µg/mL]	further results
CSc1ccc2c(cc1=O)[C@@H](NC(=O)c1ccc(CBr)cc1)CCc1cc(O)c(O)c(O)c1-2			< 4.40		100	0			
COc1cc2c(c(O)c1O)-c1ccc(SC)c(=O)cc1[C@@H](NC(C)=O)CC2									IC50 [16]: > 150 µM
CSc1ccc2c(cc1=O)[C@@H](NC(=O)c1ccc(NC(=O)C34CCC(C)(C(=O)O3)C4(C)C)cc1)CCc1cc(O)c(O)c(O)c1-2 (some centres not stated)			< 4.40		0	0			
COc1cc([C@@H]2c3cc4c(cc3[C@@H](O[C@@H]3O[C@@H]5CO[C@@H](C)O[C@H]5[C@H](O)[C@H]3O)[C@H]3COC(=O)[C@H]23)OCO4)cc(OC)c1O [ETOPOSIDE]									IC50 [19]: Not Active
CCCCCC(=O)N[C@H]1CCc2cc(O)c(O)c(O)c2-c2ccc(SC)c(=O)cc21			< 4.40		100	0			
CSc1ccc2c(cc1=O)[C@@H](NC(=O)C13CC4CC(CC(C4)C1)C3)CCc1cc(O)c(O)c(O)c1-2			< 4.40		0	0			
CSc1ccc2c(cc1=O)[C@@H](NC(=O)C13CCC(C)(C(=O)O1)C3(C)C)CCc1cc(O)c(O)c(O)c1-2 (some centres not stated)			< 4.40		0	0			
CSc1ccc2c(cc1=O)[C@@H](NC(C)=O)CCc1cc(O)c(O)c(O)c1-2				13.6 (≈ 36.4 µM)					IC50 [16]: 9 µM; EC50 [22]: > 17.8 µg/mL; Inhibition [14]: 0%; Inhibition [15]: 22%; Inhibition [23]: 0%
CSc1ccc2c(cc1=O)[C@@H](NC(=O)c1ccccc1[N+](=O)[O-])CCc1cc(O)c(O)c(O)c1-2			< 4.40		100	0			
CSc1ccc2c(cc1=O)[C@@H](NC(=O)c1cc([N+](=O)[O-])cc([N+](=O)[O-])c1)CCc1cc(O)c(O)c(O)c1-2			< 4.40		100	0			
COc1cc2c(c(OC)c1OC)-c1ccc(OC)c(=O)cc1[C@@H](NC(C)=O)CC2 [COLCHICINE]	0.002 (≈ 0.00501 µM)	0.022 (≈ 0.0551 µM)		> 0.4			0.008 (≈ 0.02 µM)	0.4 (≈ 1 µM)	
Br.CSc1ccc2c(cc1=O)[C@@H](N)CCc1cc(O)c(O)c(O)c1-2	> 13.2	> 13.2		> 13.2	100	0	> 13.2	> 13.2	Inhibition [17]: 23%; Inhibition [25]: 0%; Inhibition [18]: 0%; Inhibition [26]: 2%; Inhibition [27]: 0%
CSc1ccc2c(cc1=O)[C@@H](NC(=O)c1cc(O)c(O)c(O)c1)CCc1cc(O)c(O)c(O)c1-2	9.6 (≈ 19.9 µM)	> 9.6	< 4.40	8.6 (≈ 17.8 µM)	100	100	> 9.6	> 9.6	Inhibition [14]: 30%; Inhibition [18]: 30%; Inhibition [15]: 29%
COc1c(O)c(O)cc2c1-c1ccc(SC)c(=O)cc1[C@@H](NC(C)=O)CC2									IC50 [16]: 38 µM

More lines, main results first:

EC50 [1] [µg/mL]	EC50 [6] [µg/mL]	pIC50 [7]	EC50 [9] [µg/mL]	inhibition [11] [%]	inhibition [12] [%]	EC50 [13] [µg/mL]	SMILES	EC50 [4] [µg/mL]	further results
6.5 (≈ 9.93 µM)	24.2 (≈ 37 µM)	< 4.40	13.1 (≈ 20 µM)				COC(=O)Oc1cc2c(c(OC(=O)OC)c1OC(=O)OC)-c1ccc(SC)c(=O)cc1[C@@H](NC(=O)c1ccc([N+](=O)[O-])cc1)CC2	> 26.2	inhibition [2]: 0%; Inhibition [3]: 44%; Inhibition [5]: 38%; EC50 [8]: > 26.2 µg/mL; inhibition [10]: 0%
4.8	9.7	< 4.40	10.7			> 19.5	Br.CSc1ccc2c(cc1=O)[C@@H](NC(=O)c1ccc(N)cc1)CCc1cc(O)c(O)c(O)c1-2	> 19.5	Inhibition [14]: 42%; Inhibition [15]: 37%
7.7 (≈ 16 µM)	> 9.6	< 4.40	> 9.6	100	< 100	> 9.6	CSc1ccc2c(cc1=O)[C@@H](NC(=O)c1ccc([N+](=O)[O-])cc1)CCc1cc(O)c(O)c(O)c1-2	> 9.6	Inhibition [17]: 38%; Inhibition [14]: 0%; Inhibition [18]: 36%; Inhibition [15]: 20%
		< 4.40		100	0		CSc1ccc2c(cc1=O)[C@@H](NC(=O)c1ccc(Cl)cc1)CCc1cc(O)c(O)c(O)c1-2		
25.5 (≈ 36.9 µM)		< 4.40	> 27.6	0	0	27.6 (≈ 40 µM)	CSc1ccc2c(cc1=O)[C@@H](NC(=O)c1ccc([N+](=O)[O-])cc1)CCc1cc(OC(=O)C(C)C)c(OC(=O)C(C)C)c(OC(=O)C(C)C)c1-2	> 27.6	Inhibition [17]: 43%; EC50 [20]: > 27.6 µg/mL; Inhibition [15]: 17%; Inhibition [21]: 19%
> 18	> 18		14.8 (≈ 32.9 µM)			> 18	CSc1ccc2c(cc1=O)[C@@H](NC(=O)c1ccc(N)cc1)CCc1cc(O)c(O)c(O)c1-2 [listing 1 of 2 here]	> 18	Inhibition [14]: 0%; Inhibition [24]: 39%; Inhibition [15]: 13%; Inhibition [23]: 35%
				100	0		CSc1ccc2c(cc1=O)[C@@H](NC(=O)c1ccc(N)cc1)CCc1cc(O)c(O)c(O)c1-2 [listing 2 of 2 here]		
2.7 (≈ 4.45 µM)	> 0.15	< 4.40	> 0.15	0	0	> 0.3	CSc1ccc2c(cc1=O)[C@@H](NC(=O)c1ccc([N+](=O)[O-])cc1)CCc1cc(OC(C)=O)c(OC(C)=O)c(OC(C)=O)c1-2	> 0.3	Inhibition [28]: 12%; Inhibition [29]: 26%; Inhibition [30]: 23%; Inhibition [31]: 18%
		< 4.40		100	0		CSc1ccc2c(cc1=O)[C@@H](NC(=O)c1cccc([N+](=O)[O-])c1)CCc1cc(O)c(O)c(O)c1-2		
		< 4.40		100	0		CSc1ccc2c(cc1=O)[C@@H](NC(=O)c1ccc(F)cc1)CCc1cc(O)c(O)c(O)c1-2		
12.3 (≈ 19 µM)	> 25.9	< 4.40	> 12.9	0	0	12.9 (≈ 19.9 µM)	CCC(=O)Oc1cc2c(c(OC(=O)CC)c1OC(=O)CC)-c1ccc(SC)c(=O)cc1[C@@H](NC(=O)c1ccc([N+](=O)[O-])cc1)CC2	> 25.9	Inhibition [32]: 40%; Inhibition [18]: 29%; Inhibition [15]: 16%
